What all share (assay type): cell-based
The subject of assay [1] is Jurkat cells. Description: MTT assay of Jurkat cells with 4 in the presence of inhibitors. The conditions noted are these: 4 (25 μM), 1 h; BAPTA/AM 20 μM. An outline of the steps:
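Jurkat cells (1.0 × 10^5 cells/mL) in 10% FBS RPMI 1640 were preincubated with inhibitor for 30 min at 37 °C under 5% CO2, then given test compound (25 μM) for 1 h. After a further 4 h at 37 °C, 0.5% MTT in PBS was added. Formazan was dissolved overnight in 10% SDS/0.01 N HCl and absorbance read at 570 nm.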

The subject of assay [2] is mitochondrial membrane potential (ΔΨm) of Jurkat cells. The assay can be described thus: Measurement of mitochondrial membrane potential. The conditions noted are these: 4 25 μM; CCCP 40 μM; DilC1(5) 500 nM. In short, it runs like this: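 Jurkat cells (2.0 × 10^5) in 10% FBS RPMI 1640 were preincubated with or without CCCP (40 μM) for 30 min at 37 °C under 5% CO2, then exposed to test compound (25 μM) for 1 h. ΔΨm was probed with DilC1(5) (500 nM). Confocal imaging recorded bright field, DilC1(5) emission and compound emission.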

Assay [3] concerns Jurkat cells (T-lymphocyte leukemia). The assay can be described thus: MTT assay of Jurkat cells. In short, it runs like this:
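Jurkat cells (2.0 × 10^5 cells/mL) were exposed to test compound ([…]) in 10% FBS/RPMI 1640 for 24 h at 37 °C under 5% CO2. After adding 0.5% MTT in PBS and incubating 4 h at 37 °C, formazan was dissolved overnight in 10% SDS/0.01 N HCl. Absorbance was read at 570 nm.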
Background: Tetrazolium assays rely on reduction of a dye to a coloured formazan, in cell work by metabolically active cells.

The subject of assay [4] is intracellular Ca^2+ in Jurkat cells. Description: Flow cytometry analysis of Jurkat cells stained with Rhod-2 or Rhod-4. The conditions noted are these: celastrol, Figure S7. In general terms: Flow cytometry measures light scatter and fluorescence of single cells or particles in a stream.
Assay [5] concerns Jurkat cells. The assay can be described thus: Methylene blue staining and TEM of Jurkat cells. The conditions noted are these: 4 25 μM 1 h; celastrol 1 μM 24 h. In short, it runs like this: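 Jurkat cells (3.0 × 10^6) received test compound (25 μM, 1 h, 37 °C) or celastrol (1 μM, 24 h). Cells were pelleted, washed in ice-cold PBS/0.1% NaN3/0.5% FBS and prefixed in 2.5% glutaraldehyde (4 °C, 40 min). Postfixing used 1% OsO4 (4 °C, 30 min), then agarose embedding and ethanol dehydration. Cells were resin-embedded (60 °C, 3 days) and cut into 150 nm sections for methylene blue light microscopy and TEM.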

For the compound `CC(=O)OCOC(=O)CN(CC(=O)OCOC(C)=O)c1ccccc1OCCOc1ccccc1N(CC(=O)OCOC(C)=O)CC(=O)OCOC(C)=O` [BAPTA/AM, tetrakis(acetoxymethyl)-1,2-bis(2-aminophenoxy)ethane-N,N,N′,N′-tetraacetate], the “Inhibition of cell death induced by 4 (MTT, microscopy)” value (“Inhibition of cell death induced” below) in the assay on Jurkat cells [1] is on record as “negligibly inhibits”.

Regarding `N#CC(C#N)=NNc1cccc(Cl)c1` [CCCP, Carbonyl cyanide 3-chlorophenylhydrazone], the “Mitochondrial membrane potential (ΔΨm), emission of DilC1(5)” value in assay [2] was “decrease in ΔΨm was also observed”.

On to `O=C(Nc1ccc2[nH]nc(-c3ccncc3)c2c1)[C@@H]1CCN(CC(=O)N2CCN(c3ccc(-c4ncccn4)cc3)CC2)C1` [SCH772984], for which the “Inhibition of cell death induced” value in the assay on Jurkat cells [1] is “negligible inhibition”.

Regarding `Oc1c2ccccc2c2c3c(cccc13)N=N2` [SP600125], in the assay with Jurkat cells [1], the “Inhibition of cell death induced” value is listed as “negligible inhibition”.

A word on the EC50: it is the concentration that produces a half-maximal response. As for `CN1CCN(CCCN2c3ccccc3Sc3ccc(C(F)(F)F)cc32)CC1` [TFP, trifluoperazine], the half-maximal effective concentration (EC50) in assay [3] (Homo sapiens, Jurkat, read-out: EC50, cell death of Jurkat cells) is approximately 50 µM. Moreover, the “Cooperative effects with 4 on cell death of Jurkat cells” value in assay [3] (TFP with 4 (25 μM), data not shown) was “negligible”.

As to `N#CC(=C(/N)Sc1ccccc1N)/C(C#N)=C(/N)Sc1ccccc1N` [U0126], the “Inhibition of cell death induced” value with Jurkat cells [1] is reported as “negligible inhibition”.

Consider `CC1=C(O)C(=O)C=C2C1=CC=C1[C@@]2(C)CC[C@@]2(C)[C@@H]3C[C@](C)(C(=O)O)CC[C@]3(C)CC[C@]12C` [celastrol], for which the “Change in mitochondrial Ca2+ concentration (Rhod-2)” value in assay [4] is on record as “small change”. Also, in the assay on Jurkat cells [5], the “Cytoplasmic vacuolization, TEM” value was “vacuolization” and the “Cytoplasmic vacuolization, methylene blue staining” value is “same intracellular morphological changes”.

Values taken from publication PMC7114882 (ACS Omega, 2020).
